Data taken from paper PMC7717452 (Journal of Enzyme Inhibition and Medicinal Chemistry, 2020).
Like-named read-outs stand apart in the source and are kept apart here. One block for each molecule: values may come before it.

Columns and labels:
[1] = molecular target: T1, LiTryS (Leishmania infantum trypanothione synthetase) (Leishmania infantum, UniProt A4I2Z3); assay: TryS activity end-point assay; type: biochemical; conditions: for % TryS inhibition at 30 µM, LiTryS: NA = not active (enzyme activity > 95%); for IC50: ± 2σ, ∼30 assumed for 50 ± 5% inhibition at 30 µM
T1 sequence (A4I2Z3 1-652): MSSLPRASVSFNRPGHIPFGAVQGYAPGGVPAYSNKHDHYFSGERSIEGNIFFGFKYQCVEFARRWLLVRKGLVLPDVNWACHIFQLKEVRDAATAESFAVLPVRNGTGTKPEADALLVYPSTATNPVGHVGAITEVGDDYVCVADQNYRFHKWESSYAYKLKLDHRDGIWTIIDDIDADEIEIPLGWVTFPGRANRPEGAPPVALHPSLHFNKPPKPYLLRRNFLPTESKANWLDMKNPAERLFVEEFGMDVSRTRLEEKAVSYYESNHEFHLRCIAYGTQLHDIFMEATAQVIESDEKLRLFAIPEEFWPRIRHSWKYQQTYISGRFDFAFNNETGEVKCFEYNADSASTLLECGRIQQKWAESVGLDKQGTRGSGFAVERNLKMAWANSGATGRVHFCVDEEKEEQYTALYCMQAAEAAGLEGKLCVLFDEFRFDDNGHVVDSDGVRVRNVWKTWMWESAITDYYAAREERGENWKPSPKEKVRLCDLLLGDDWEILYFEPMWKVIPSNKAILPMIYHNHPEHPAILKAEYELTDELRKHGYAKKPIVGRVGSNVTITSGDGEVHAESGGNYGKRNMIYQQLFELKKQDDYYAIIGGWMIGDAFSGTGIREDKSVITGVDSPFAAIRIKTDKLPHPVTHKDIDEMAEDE
Method in brief: (§1)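 Recombinant TryS end-point assay in 100 mM HEPES pH 7.4 with 5 mM DTT, 10 mM MgSO4 and 0.5 mM EDTA. ATP was 150 µM and spermidine 2 mM. GSH was 0.25 mM for LiTryS, 0.05 mM for TbTryS and 0.57 mM for TcTryS. Enzyme started the reaction and BIOMOL Green stopped it after 15 min. A650 was read after 20 min at room temperature. Values were corrected with no-enzyme blanks and for compound interference with phosphate. At least quadruplicates; IC50 is given ± 2σn-1.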

[2] = system: L. braziliensis amastigotes; assay: Macrophage infection assay, L. braziliensis amastigotes; type: cell-based, Leishmania braziliensis; conditions: for activity at 10 µM: Leishmania braziliensis, Macrophage, read-out: % infection by L. braziliensis at 10 µM; for SI, L. braziliensis amastigotes: selectivity index, macrophage CC50 and amastigote EC50
Method in brief: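 J774 macrophages were plated on coverslips at 1 × 10^5 cells/mL in DMEM with 1% FBS. They were infected with stationary-phase L. braziliensis promastigotes (MHOM/BR/01/BA788; 1:20) for 2 h at room temperature, then 22 h at 35 °C. After washing, cells got test compound (5 or 10 µM, or 10–0.01 µM) in 1% DMSO for 24 h at 37 °C and 5% CO2. Cells were EtOH-fixed and DAPI-stained, and 100–200 macrophages were imaged. % infected cells is relative to DMSO.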

Cytotoxicity assay = type: cell-based, mouse; conditions: mouse, J774 macrophages (ATCC TIB67), non-infected
Method in brief: (§2)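 J774 mouse macrophages were grown in DMEM with 10% FBS and penicillin/streptomycin at 37 °C in humidified 5% CO2. Cells were seeded at 6 × 10^4 cells/mL and exposed the next day for 24 h to test compound at 100 to 0.001 µM (200 µM for one compound). The WST-1 signal was read at A450. % cytotoxicity was calculated against DMSO-treated and untreated cells, and CC50 is given ± σn–1.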

[3] = system: Mouse macrophages from the cell line J774; assay: Cytotoxicity assay; type: cell-based; conditions: 24 h, non-infected J774; for CC50: read-out: CC50, macrophages
Method in brief: as §2

TbTryS = molecular target: T2, TbTryS (Trypanosoma brucei brucei, UniProt Q8IEX1); assay: TryS activity end-point assay; type: biochemical; conditions: IC50 value, TbTryS, ± 2σ; ~30 assumed for 50 ± 5% inhibition at 30 µM
T2 sequence (Q8IEX1 1-627): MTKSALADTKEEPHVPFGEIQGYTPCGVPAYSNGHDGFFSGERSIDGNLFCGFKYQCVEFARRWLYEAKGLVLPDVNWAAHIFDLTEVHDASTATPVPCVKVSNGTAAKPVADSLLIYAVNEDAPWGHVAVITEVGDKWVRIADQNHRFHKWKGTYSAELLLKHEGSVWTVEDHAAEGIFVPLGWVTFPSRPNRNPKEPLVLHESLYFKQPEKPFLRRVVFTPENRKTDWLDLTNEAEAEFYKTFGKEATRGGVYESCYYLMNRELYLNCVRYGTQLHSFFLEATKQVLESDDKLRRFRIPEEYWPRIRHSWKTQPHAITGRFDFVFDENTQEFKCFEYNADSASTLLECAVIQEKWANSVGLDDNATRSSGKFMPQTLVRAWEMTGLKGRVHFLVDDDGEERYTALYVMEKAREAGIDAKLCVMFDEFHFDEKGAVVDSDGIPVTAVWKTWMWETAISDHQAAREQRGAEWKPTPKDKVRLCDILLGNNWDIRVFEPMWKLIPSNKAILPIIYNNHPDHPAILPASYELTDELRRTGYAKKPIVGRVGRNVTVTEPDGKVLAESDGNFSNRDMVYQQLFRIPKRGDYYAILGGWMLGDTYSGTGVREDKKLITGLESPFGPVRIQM
Method in brief: as §1

[4] = 24 h, relative to infected non-treated macrophages

IC50 ([1]; IC50 value, LiTryS): 5100 ± 500 nM
SMILES: NC(=O)CN1C(=O)Cc2c([nH]c3ccc(Br)cc23)-c2ccc(Cl)cc21 [Compound 7]

IC50 ([1]; IC50 value, LiTryS): 2300 ± 400 nM
SMILES: CC(C)(C)NC(=O)CN1C(=O)Cc2c([nH]c3ccc(Br)cc23)-c2ccc(Cl)cc21 [Compound 15]
activity at 10 µM ([2]; 24 h): 104 ± 1% | cytotoxicity at 24 h, 100 µM (Cytotoxicity assay): 48 ± 8%

% TryS inhibition at 30 µM, LiTryS [1]: inactive
SMILES: O=C(O)CN1C(=O)Cc2c([nH]c3ccc(Br)cc23)-c2ccc(Cl)cc21 [Compound 3]

IC50 ([1]; read-out: IC50 value, LiTryS): 2400 ± 300 nM
SMILES: CC(C)(C)OC(=O)CN1C(=O)Cc2c([nH]c3ccc(Br)cc23)-c2ccc(Cl)cc21 [Compound 6]
% infection by L. braziliensis at 10 µM ([2]; 10 µM, 24 h, relative to infected non-treated macrophages): 89 ± 13% | % cytotoxicity at 100 µM, macrophages ([3]; 100 µM): 64 ± 0%

IC50 ([1]; IC50 value, LiTryS): 4000 ± 500 nM
SMILES: NNC(=O)CN1C(=O)Cc2c([nH]c3ccc(Br)cc23)-c2ccc(Cl)cc21 [Compound 8]

IC50 ([1]; IC50 value, LiTryS): 500 nM
SMILES: CN(C)C(=O)CN1C(=O)Cc2c([nH]c3ccc(Br)cc23)-c2ccc(Cl)cc21 [Compound 10]
% infection by L. braziliensis at 5 µM [2, 4]: 72 ± 4 at 5 µM % | cytotoxicity at 24 h, 100 µM (Cytotoxicity assay): 21 ± 1%

IC50 ([1]; IC50 value, LiTryS): 3000 ± 700 nM
SMILES: COC(=O)CN1C(=O)Cc2c([nH]c3ccc(Br)cc23)-c2ccc(Cl)cc21 [Compound 4]

IC50 ([1]; IC50 value, LiTryS): 2300 ± 300 nM
SMILES: O=C(CN1C(=O)Cc2c([nH]c3ccc(Br)cc23)-c2ccc(Cl)cc21)NCCO [Compound 13]

Continued, molecule first:

SMILES: CCOC(=O)CN1C(=O)Cc2c([nH]c3ccc(Br)cc23)-c2ccc(Cl)cc21 [Compound 5]
% TryS inhibition at 30 µM, LiTryS [1]: 36.2 ± 3.6%

SMILES: O=C(CN1C(=O)Cc2c([nH]c3ccc(Br)cc23)-c2ccc(Cl)cc21)N1CCCC1 [Compound 25]
activity at 10 µM ([2]; 24 h): 68 ± 8% | cytotoxicity at 24 h, 100 µM (Cytotoxicity assay): 69% | IC50 ([1]; IC50 value, LiTryS): 500 ± 200 nM

SMILES: O=C(CN1C(=O)Cc2c([nH]c3ccc(Br)cc23)-c2ccc(Cl)cc21)N1CCOCC1 [Compound 26]
activity at 10 µM ([2]; 24 h): 29 ± 3% | SI, L. braziliensis amastigotes [2]: 6 | CC50 [3]: 10200 ± 200 nM | IC50 ([1]; IC50 value, LiTryS): 2800 ± 700 nM

SMILES: O=C(CN1C(=O)Cc2c([nH]c3ccc(Br)cc23)-c2ccc(Cl)cc21)NCCN1CCCCC1 [Compound 31]
% infection by L. braziliensis at 5 µM [2, 4]: 49 ± 3 at 5 µM % | SI, L. braziliensis amastigotes [2]: 2 | CC50 [3]: 9000 ± 1000 nM | IC50 ([1]; IC50 value, LiTryS): 800 ± 100 nM

SMILES: NCCCCNC(=O)CN1C(=O)Cc2c([nH]c3ccc(Br)cc23)-c2ccc(Cl)cc21 [Compound 35]
activity at 10 µM ([2]; 24 h): 116 ± 3% | cytotoxicity at 24 h, 100 µM (Cytotoxicity assay): 0% | IC50 ([1]; IC50 value, LiTryS): 400 ± 100 nM

SMILES: O=C(CN1C(=O)Cc2c([nH]c3ccc(Br)cc23)-c2ccc(Cl)cc21)N1CCCCC1 [Compound 24, 9-Bromo-3-chloro-5-[2-oxo-2-(piperidin-1-yl)ethyl]-7,12-dihydrobenzo[2,3]azepino-[4,5-b]indol-6(5H)-one]
% TryS inhibition at 30 µM, LiTryS [1]: 38.6 ± 1.3%

SMILES: O=C(CN1C(=O)Cc2c([nH]c3ccc(Br)cc23)-c2ccc(Cl)cc21)Nc1ccccc1 [Compound 19]
IC50 (TbTryS): 30000 nM | IC50 ([1]; IC50 value, LiTryS): ~30000 nM

SMILES: O=C(CN1C(=O)Cc2c([nH]c3ccc(Br)cc23)-c2ccc(Cl)cc21)NC1=NCCS1 [Compound 17]
IC50 ([1]; IC50 value, LiTryS): ~30000 nM
